Among the data in ChEMBL document CHEMBL2150950, “Effect of 4-aryl-2-methyl-5-nitro-1,4-dihydropyridine-3-carboxylates on the guinea pig papillary muscle and isolated human vena saphena magna that is used for coronary artery bypass grafting” (2011) are Activity and Time values, retold here.

The source made the active and inactive calls. No cut-off for these calls is given here.

A short description of experiment [1]: Ionotropic effect in guinea pig right ventricle papillary muscles assessed as contraction force at 10^-4 M by force transduction assay relative to untreated control (reference value: 100%). It counts as functional, Cavia porcellus, Papillary muscle.
A short description of experiment [2]: Ionotropic effect in guinea pig ventricle papillary muscles assessed as lengthening of 90% repolarized cardiac action potential duration time at 10^-7 M by microelectrode technique relative to untreated control (reference value: 132 to 176 APD50 ms). It counts as functional, Cavia porcellus, Papillary muscle.
Experiment [3] in a line: Ionotropic effect in guinea pig right ventricle papillary muscles assessed as contraction force at 10^-6 M by force transduction assay relative to untreated control (reference value: 100%). It counts as functional, Cavia porcellus, Papillary muscle.
Experiment [4] can be described thus: Ionotropic effect in guinea pig ventricle papillary muscles assessed as lengthening of 50% repolarized cardiac action potential duration time at 10^-6 M by microelectrode technique relative to untreated control (reference value: 132 to 176 APD50 ms). The experiment is classed as functional, Cavia porcellus, Papillary muscle.
The nature of experiment [5]: Ionotropic effect in guinea pig ventricle papillary muscles assessed as lengthening of […] cardiac action potential duration time at 10^-5 M by microelectrode technique relative to untreated control (reference value: 37 to 47 […] ms). It counts as functional, Cavia porcellus, Papillary muscle.
A short description of experiment [6]: Ionotropic effect in guinea pig ventricle papillary muscles assessed as lengthening of 25% repolarized cardiac action potential duration time at 10^-7 M by microelectrode technique relative to untreated control (reference value: 84 to 104 APD25 ms). It counts as functional, Cavia porcellus, Papillary muscle.
A short description of experiment [7]: Ionotropic effect in guinea pig ventricle papillary muscles assessed as lengthening of 50% repolarized cardiac action potential duration time at 10^-5 M by microelectrode technique relative to untreated control (reference value: 132 to 176 APD50 ms). The experiment is classed as functional, Cavia porcellus, Papillary muscle.
Experiment [8] is described as follows: Ionotropic effect in guinea pig ventricle papillary muscles assessed as lengthening of 10% repolarized cardiac action potential duration time at 10^-7 M by microelectrode technique relative to untreated control (reference value: 37 to 47 APD10 ms). It counts as functional, Cavia porcellus, Papillary muscle.
Experiment [9] in a line: Ionotropic effect in guinea pig right ventricle papillary muscles assessed as contraction force at 10^-7 M by force transduction assay relative to untreated control (reference value: 100%). The experiment is classed as functional, Cavia porcellus, Papillary muscle.
Experiment [10] in a line: Ionotropic effect in guinea pig ventricle papillary muscles assessed as lengthening of 25% repolarized cardiac action potential duration time at 10^-4 M by microelectrode technique relative to untreated control (reference value: 84 to 104 APD25 ms). It counts as functional, Cavia porcellus, Papillary muscle.
The nature of experiment [11]: Ionotropic effect in guinea pig ventricle papillary muscles assessed as lengthening of 90% repolarized cardiac action potential duration time at 10^-6 M by microelectrode technique relative to untreated control (reference value: 132 to 176 APD50 ms). It counts as functional, Cavia porcellus, Papillary muscle.
Experiment [12] can be described thus: Ionotropic effect in guinea pig ventricle papillary muscles assessed as lengthening of 25% repolarized cardiac action potential duration time at 10^-6 M by microelectrode technique relative to untreated control (reference value: 84 to 104 APD25 ms). The experiment is classed as functional, Cavia porcellus, Papillary muscle.
Experiment [13] can be described thus: Ionotropic effect in guinea pig ventricle papillary muscles assessed as lengthening of 10% repolarized cardiac action potential duration time at 10^-4 M by microelectrode technique relative to untreated control (reference value: 37 to 47 APD10 ms). It counts as functional, Cavia porcellus, Papillary muscle.
The nature of experiment [14]: Ionotropic effect in guinea pig ventricle papillary muscles assessed as lengthening of 10% repolarized cardiac action potential duration time at 10^-6 M by microelectrode technique relative to untreated control (reference value: 37 to 47 APD10 ms). The experiment is classed as functional, Cavia porcellus, Papillary muscle.
The nature of experiment [15]: Ionotropic effect in guinea pig ventricle papillary muscles assessed as lengthening of 50% repolarized cardiac action potential duration time at 10^-7 M by microelectrode technique relative to untreated control (reference value: 132 to 176 APD50 ms). It counts as functional, Cavia porcellus, Papillary muscle.
Experiment [16] can be described thus: Ionotropic effect in guinea pig right ventricle papillary muscles assessed as contraction force at 10^-5 M by force transduction assay relative to untreated control (reference value: 100%). It counts as functional, Cavia porcellus, Papillary muscle.
The nature of experiment [17]: Ionotropic effect in guinea pig ventricle papillary muscles assessed as lengthening of 90% repolarized cardiac action potential duration time at 10^-4 M by microelectrode technique relative to untreated control (reference value: 132 to 176 APD50 ms). It counts as functional, Cavia porcellus, Papillary muscle.
Experiment [18] in a line: Ionotropic effect in guinea pig ventricle papillary muscles assessed as lengthening of 50% repolarized cardiac action potential duration time at 10^-4 M by microelectrode technique relative to untreated control (reference value: 132 to 176 APD50 ms). It counts as functional, Cavia porcellus, Papillary muscle.
Experiment [19] can be described thus: Ionotropic effect in guinea pig ventricle papillary muscles assessed as lengthening of 25% repolarized cardiac action potential duration time at 10^-5 M by microelectrode technique relative to untreated control (reference value: 84 to 104 APD25 ms). It counts as functional, Cavia porcellus, Papillary muscle.
The nature of experiment [20]: Ionotropic effect in guinea pig ventricle papillary muscles assessed as lengthening of 90% repolarized cardiac action potential duration time at 10^-5 M by microelectrode technique relative to untreated control (reference value: 132 to 176 APD50 ms). It counts as functional, Cavia porcellus, Papillary muscle.
Experiment [21] is described as follows: Vasodilatory activity in human vena saphena magna assessed as relaxation of phenylephrine-induced smooth muscle contraction at 10^-7 to 10^-4 M. The experiment is classed as functional. The method, boiled down:
(§1)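 Saphenous vein rings came from 37 CABG patients. They were bathed in Tyrode's solution (mM: NaCl 137, KCl 5.4, CaCl2 1.8, MgCl2 0.9, Tris HCl 10, glucose 5; pH 7.4), equilibrated 45–60 min and washed every 15 min. Rings were precontracted with 10^-4 M phenylephrine, then given cumulative test agent at 10^-7 to 10^-4 M. Isometric relaxation was recorded, as means ± SE.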

Experiment [22] can be described thus: Vasodilatory activity in human vena saphena magna assessed as reduction in phenylephrine-induced smooth muscle contraction at 0.1 uM. It counts as functional. The arrangement: scale not given: the % may be the effect or the level left. The method, boiled down: as §1
A short description of experiment [23]: Vasodilatory activity in human vena saphena magna assessed as reduction in phenylephrine-induced smooth muscle contraction at 100 uM relative to baseline contraction. It counts as functional. More on the design: scale not given: the % may be the effect or the level left. A digest of the protocol:
as §1

Take `CCCOCCOC(=O)C1=C(C)NC=C([N+](=O)[O-])C1c1ccc(C(F)(F)F)cc1` (stereo unspecified): the Activity in experiment [1] was 73%; in [3], 83.7%; in experiment [9] it was 89.5%; in experiment [16] it was 81%. Besides, the Time in [2] amounted to 166.7 ms; in [4], 149.6 ms; in experiment [5] it was 37.5 ms; in experiment [6], 91 ms; in [7], 161.2 ms; in experiment [8] it was 35 ms. Moreover, the Time in experiment [10] is reported as 101 ms; in [11] it was 180 ms; in experiment [12] it was 96 ms; in experiment [13], 38.2 ms; in experiment [14] it was 36 ms; in [15], 136.6 ms. The Time in experiment [17] is reported as 189.6 ms; in experiment [18], 158.7 ms; in experiment [19], 103.3 ms; in [20], 188 ms.
Regarding `COC(=O)C1=C(C)NC(C)=C([N+](=O)[O-])C1c1ccccc1C(F)(F)F` (stereo unspecified), the Activity came to 176% in [1]; 155% in [3]; 50% in [22]; 123% in experiment [9]; 175% in experiment [16]; 19% in [23]. Moreover, the Time in experiment [2] is on record as 220 ms; in experiment [4] it was 133.8 ms; in experiment [5] it was 41 ms; in experiment [6], 92.7 ms; in experiment [7] it was 129 ms; in experiment [8], 44.5 ms. Besides, the Time in experiment [10] worked out at 89 ms; in experiment [11] it was 218.2 ms; in experiment [12], 91 ms; in [13], 42.7 ms; in [14], 42 ms; in experiment [15] it was 135.6 ms. In addition, the Time in experiment [17] worked out at 223.5 ms; in [18], 133.8 ms; in experiment [19], 85.1 ms; in experiment [20] it was 217 ms. In addition, the result in [21] was Active.
`CCOC(=O)C1=C(C)NC2=C(C(=O)OC2)C1c1ccccc1OC(F)F` (stereo unspecified): in experiment [21], the result was Active. Also, the values for the Activity in experiment [22] and in experiment [23] were 50% and 19%, respectively.
For the molecule `COC(=O)C1=C(C)NC(C)=C([N+](=O)[O-])C1c1ccccc1OC(F)F` (stereo unspecified), the Activity in [1] came to 111%; in experiment [3], 112.6%; in [9] it was 114.4%; in experiment [16], 108.3%. Moreover, the Time in experiment [2] is 178.3 ms; in experiment [4] it was 149 ms; in experiment [5], 55.3 ms; in experiment [6], 101.7 ms; in [7] it was 147 ms; in [8] it was 51.3 ms. For the same molecule, the Time in experiment [10] stood at 109.2 ms; in [11] it was 178.3 ms; in [12], 110.3 ms; in [13], 53.8 ms; in experiment [14], 54.5 ms; in [15], 144.8 ms. Also, the Time in experiment [17] worked out at 176.7 ms; in experiment [18] it was 148.5 ms; in [19], 110.8 ms; in experiment [20], 175 ms.
As for `COC(=O)C1=C(C)NC=C([N+](=O)[O-])C1c1ccccc1OC(F)F` (stereo unspecified), the Activity was determined as 92.8% in experiment [1], 73.5% in experiment [3], 78.85% in experiment [9] and 90.3% in experiment [16]. The Time is recorded as 190 ms in experiment [2]; 161 ms in [4]; 39.5 ms in experiment [5]; 90.6 ms in experiment [6]; 177 ms in experiment [7]; 36 ms in [8]. The Time in experiment [10] is 112.6 ms; in [11], 202 ms; in experiment [12], 93.7 ms; in experiment [13] it was 39.5 ms; in [14] it was 35 ms; in experiment [15], 153 ms. In addition, the Time came to 220 ms in experiment [17], 178 ms in [18], 111.6 ms in experiment [19] and 217 ms in experiment [20].
For the molecule `COC(=O)C1=C(C)NC=C([N+](=O)[O-])C1c1ccccc1C(F)(F)F` (stereo unspecified), the Activity in experiment [1] amounted to 97.8%; in experiment [3], 98.5%; in experiment [9], 101%; in experiment [16], 103%. The Time came out at 171.5 ms in experiment [2]; 140.5 ms in experiment [4]; 44.7 ms in experiment [5]; 92.5 ms in [6]; 149.8 ms in [7]; 40 ms in [8]. The Time in experiment [10] worked out at 111.3 ms; in experiment [11], 172 ms; in experiment [12] it was 91.4 ms; in [13], 47 ms; in experiment [14], 38.5 ms; in experiment [15], 138 ms. Besides, the Time came out at 184 ms in experiment [17], 156.5 ms in experiment [18], 103.2 ms in experiment [19] and 175.5 ms in [20].
